Values after ≈ are worked out from the molar mass of the structure shown.
Experiments:
Type in all cases: functional
Staphylococcus aureus [1] = assay: Antibacterial activity against methicillin-susceptible Staphylococcus aureus after 18 hrs by NCCLS agar dilution method
Outline: (§1)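 Clinical isolates were tested by agar dilution on Mueller-Hinton agar with drug dilutions from 0.12 to 64 µg/ml. Test compounds were dissolved in 80% DMSO in water. Final inoculum was 10^7 CFU/ml, incubated at 35 °C for 18 h. MIC was the lowest concentration inhibiting visible growth.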

Haemophilus influenzae = assay: Antibacterial activity against Haemophilus influenzae ATCC 49247 after 18 hrs by NCCLS agar dilution method; details: ATCC 49247, 18 h
Outline: (§2)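 NCCLS agar dilution on Mueller-Hinton agar with 5% sheep blood added to support growth. Drug dilutions 0.12–64 µg/ml. Test agents in 80% DMSO in water, linezolid in 40% water in ethanol. Final inoculum 10^7 CFU/ml, 18 h at 35 °C. MIC read as the lowest concentration with no visible growth.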

Enterococcus [2] = assay: Antibacterial activity against vancomycin-resistant Enterococcus after 18 hrs by NCCLS agar dilution method; outline: as §1
Moraxella catarrhalis [3] = assay: Antibacterial activity against Moraxella catarrhalis ATCC 8176 after 18 hrs by NCCLS agar dilution method; details: ATCC 8176, 18 h; outline: as §2
Staphylococcus aureus [4] = assay: Antibacterial activity against methicillin-resistant Staphylococcus aureus after 18 hrs by NCCLS agar dilution method; outline: as §1
Streptococcus pneumoniae = assay: Antibacterial activity against penicillin-resistant Streptococcus pneumoniae after 18 hrs by NCCLS agar dilution method
Outline: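 Agar dilution was run on Mueller-Hinton agar supplemented with 5% sheep blood, with drug dilutions from 0.12 to 64 µg/ml. Test compounds were dissolved in 80% DMSO in water. Final inoculum was 10^7 CFU/ml, incubated at 35 °C for 18 h. MIC was the lowest concentration preventing visible growth.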

Escherichia coli = assay: Antibacterial activity against Escherichia coli ATCC 25922 after 18 hrs by NCCLS agar dilution method; details: ATCC 25922, 18 h
Outline: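 Agar dilution per NCCLS on Mueller-Hinton agar, drug dilutions 0.12–64 µg/ml. Linezolid dissolved in 40% water in ethanol, vancomycin in water, test agents in 80% DMSO in water. Inoculum 10^7 CFU/ml (final), incubated 35 °C for 18 h. MIC is the lowest concentration preventing visible growth.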

Staphylococcus [5] = assay: Antibacterial activity against methicillin-susceptible coagulase-negative Staphylococcus after 18 hrs by NCCLS agar dilution method; outline: as §1
Staphylococcus [6] = assay: Antibacterial activity against methicillin-resistant coagulase-negative Staphylococcus after 18 hrs by NCCLS agar dilution method; outline: as §1
Enterococcus [7] = assay: Antibacterial activity against vancomycin-susceptible Enterococcus after 18 hrs by NCCLS agar dilution method; outline: as §1
Staphylococcus aureus [8] = assay: Antibacterial activity against Staphylococcus aureus ATCC 25923 after 18 hrs by NCCLS agar dilution method; details: ATCC 25923, 18 h
Outline: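 Plain Mueller-Hinton agar, agar dilution per NCCLS, concentrations 0.12–64 µg/ml. Test agents in 80% DMSO in water, linezolid in 40% water in ethanol, vancomycin in water. Final inoculum 10^7 CFU/ml, 35 °C for 18 h. MIC = lowest concentration inhibiting visible growth.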

Staphylococcus aureus [9] = assay: Antibacterial activity against Staphylococcus aureus ATCC 25923 after 18 hrs by […] in presence of human plasma; details: ATCC 25923, Plasma
Outline: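 To gauge plasma protein binding and/or plasma instability, MIC was determined in Mueller-Hinton broth containing 50% human plasma. Linezolid served as a reference agent. Ratio compares this MIC with the MIC obtained without plasma.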

Moraxella catarrhalis [10] = assay: Antibacterial activity against Moraxella catarrhalis clinical isolate 125 after 18 hrs by NCCLS agar dilution method; details: clinical isolate 125, 18 h; outline: as §2
Moraxella catarrhalis [11] = assay: Antibacterial activity against Moraxella catarrhalis clinical isolate 36 after 18 hrs by NCCLS agar dilution method; details: clinical isolate 36, 18 h; outline: as §2
Moraxella catarrhalis [12] = assay: Antibacterial activity against Moraxella catarrhalis clinical isolate 255 after 18 hrs by NCCLS agar dilution method; details: clinical isolate 255, 18 h; outline: as §2
Moraxella catarrhalis [13] = assay: Antibacterial activity against Moraxella catarrhalis clinical isolate 2824 after 18 hrs by NCCLS agar dilution method; details: clinical isolate 2824, 18 h; outline: as §2
Moraxella catarrhalis [14] = assay: Antibacterial activity against Moraxella catarrhalis clinical isolate 138 after 18 hrs by NCCLS agar dilution method; details: clinical isolate 138, 18 h; outline: as §2
Moraxella catarrhalis [15] = assay: Antibacterial activity against Moraxella catarrhalis clinical isolate 1 after 18 hrs by NCCLS agar dilution method; details: clinical isolate 1, 18 h; outline: as §2
Moraxella catarrhalis [16] = assay: Antibacterial activity against Moraxella catarrhalis clinical isolate 112 after 18 hrs by NCCLS agar dilution method; details: clinical isolate 112, 18 h; outline: as §2
Moraxella catarrhalis [17] = assay: Antibacterial activity against Moraxella catarrhalis clinical isolate 3447 after 18 hrs by NCCLS agar dilution method; details: clinical isolate 3447, 18 h; outline: as §2

SMILES	MIC (Staphylococcus aureus [1])	MIC (Haemophilus influenzae)	MIC (Enterococcus [2])	MIC (Moraxella catarrhalis [3])	MIC (Staphylococcus aureus [4])	MIC (Streptococcus pneumoniae)	MIC (Escherichia coli)	MIC (Staphylococcus [5])	MIC (Staphylococcus [6])	MIC (Enterococcus [7])	MIC (Staphylococcus aureus [8])	MIC (Staphylococcus aureus [9])	MIC (Moraxella catarrhalis [10])	MIC (Moraxella catarrhalis [11])	MIC (Moraxella catarrhalis [12])	MIC (Moraxella catarrhalis [13])	MIC (Moraxella catarrhalis [14])	MIC (Moraxella catarrhalis [15])	MIC (Moraxella catarrhalis [16])	MIC (Moraxella catarrhalis [17])
O=C(NCC(=O)N1CCN(c2ccc(N3C[C@H](Cn4ccnn4)OC3=O)cc2F)CC1)C1CCCO1 (some centres undefined)	4 µg/mL (≈ 7.98 µM)	32 µg/mL (≈ 63.8 µM)	8 µg/mL (≈ 16 µM)	16 µg/mL (≈ 31.9 µM)	4 µg/mL (≈ 7.98 µM)	1 µg/mL (≈ 1.99 µM)	> 64 µg/mL	4 µg/mL (≈ 7.98 µM)	4 µg/mL (≈ 7.98 µM)	4 µg/mL (≈ 7.98 µM)	8 µg/mL (≈ 16 µM)	16 µg/mL								
Cc1cn(C[C@H]2CN(c3ccc(N4CCN(C(=O)CNC(=O)C5CCCO5)CC4)c(F)c3)C(=O)O2)nn1 (some centres undefined)	16 µg/mL (≈ 31 µM)	32 µg/mL (≈ 62.1 µM)	16 µg/mL (≈ 31 µM)	32 µg/mL (≈ 62.1 µM)	16 µg/mL (≈ 31 µM)	0.5 µg/mL (≈ 0.97 µM)	> 64 µg/mL	16 µg/mL (≈ 31 µM)	16 µg/mL (≈ 31 µM)	16 µg/mL (≈ 31 µM)	32 µg/mL (≈ 62.1 µM)	32 µg/mL								
O=C(NCC(=O)N1CCN(c2ccc(N3C[C@H](Cn4ccnn4)OC3=O)cc2F)CC1)c1ccccc1	0.5 µg/mL (≈ 0.985 µM)	32 µg/mL (≈ 63.1 µM)	0.5 µg/mL (≈ 0.985 µM)	32 µg/mL (≈ 63.1 µM)	0.5 µg/mL (≈ 0.985 µM)	1 µg/mL (≈ 1.97 µM)	> 64 µg/mL	0.5 µg/mL (≈ 0.985 µM)	0.5 µg/mL (≈ 0.985 µM)	1 µg/mL (≈ 1.97 µM)	1 µg/mL (≈ 1.97 µM)	> 64 µg/mL								
Cc1cn(C[C@H]2CN(c3ccc(N4CCN(C(=O)CNC(=O)c5cccs5)CC4)c(F)c3)C(=O)O2)nn1	1 µg/mL (≈ 1.9 µM)	16 µg/mL (≈ 30.3 µM)	1 µg/mL (≈ 1.9 µM)	8 µg/mL (≈ 15.2 µM)	1 µg/mL (≈ 1.9 µM)	0.5 µg/mL (≈ 0.948 µM)	> 64 µg/mL	1 µg/mL (≈ 1.9 µM)	1 µg/mL (≈ 1.9 µM)	1 µg/mL (≈ 1.9 µM)	2 µg/mL (≈ 3.79 µM)	8 µg/mL	8 µg/mL (≈ 15.2 µM)	8 µg/mL (≈ 15.2 µM)	8 µg/mL (≈ 15.2 µM)	8 µg/mL (≈ 15.2 µM)	8 µg/mL (≈ 15.2 µM)	≥ 8 µg/mL	8 µg/mL (≈ 15.2 µM)	≥ 8 µg/mL
O=C(NCC(=O)N1CCN(c2ccc(N3C[C@H](Cn4ccnn4)OC3=O)cc2F)CC1)c1ccco1	1 µg/mL (≈ 2.01 µM)	16 µg/mL (≈ 32.2 µM)	1 µg/mL (≈ 2.01 µM)	16 µg/mL (≈ 32.2 µM)	1 µg/mL (≈ 2.01 µM)	0.25 µg/mL (≈ 0.503 µM)	> 64 µg/mL	1 µg/mL (≈ 2.01 µM)	1 µg/mL (≈ 2.01 µM)	1 µg/mL (≈ 2.01 µM)	2 µg/mL (≈ 4.02 µM)	2 µg/mL								
Cc1cn(C[C@H]2CN(c3ccc(N4CCN(C(=O)CNC(=O)c5ccco5)CC4)c(F)c3)C(=O)O2)nn1	2 µg/mL (≈ 3.91 µM)	4 µg/mL (≈ 7.82 µM)	2 µg/mL (≈ 3.91 µM)	8 µg/mL (≈ 15.6 µM)	2 µg/mL (≈ 3.91 µM)	0.5 µg/mL (≈ 0.977 µM)	> 64 µg/mL	2 µg/mL (≈ 3.91 µM)	2 µg/mL (≈ 3.91 µM)	2 µg/mL (≈ 3.91 µM)	2 µg/mL (≈ 3.91 µM)	4 µg/mL	> 8 µg/mL	> 8 µg/mL	> 8 µg/mL	> 8 µg/mL	> 8 µg/mL	> 8 µg/mL	> 8 µg/mL	> 8 µg/mL
O=C(CNS(=O)(=O)c1cccs1)N1CCN(c2ccc(N3C[C@H](Cn4ccnn4)OC3=O)cc2F)CC1	2 µg/mL (≈ 3.64 µM)	≥ 64 µg/mL	2 µg/mL (≈ 3.64 µM)	32 µg/mL (≈ 58.2 µM)	2 µg/mL (≈ 3.64 µM)	1 µg/mL (≈ 1.82 µM)	> 64 µg/mL	2 µg/mL (≈ 3.64 µM)	2 µg/mL (≈ 3.64 µM)	2 µg/mL (≈ 3.64 µM)	4 µg/mL (≈ 7.28 µM)	32 µg/mL								
Cc1cn(C[C@H]2CN(c3ccc(N4CCN(C(=O)CNS(=O)(=O)c5cccs5)CC4)c(F)c3)C(=O)O2)nn1	8 µg/mL (≈ 14.2 µM)	64 µg/mL (≈ 114 µM)	8 µg/mL (≈ 14.2 µM)	32 µg/mL (≈ 56.8 µM)	8 µg/mL (≈ 14.2 µM)	2 µg/mL (≈ 3.55 µM)	> 64 µg/mL	8 µg/mL (≈ 14.2 µM)	8 µg/mL (≈ 14.2 µM)	8 µg/mL (≈ 14.2 µM)	16 µg/mL (≈ 28.4 µM)	32 µg/mL								
CC(=O)NC[C@H]1CN(c2ccc(N3CCOCC3)c(F)c2)C(=O)O1 [LINEZOLID]	0.5 µg/mL (≈ 1.48 µM)	8 µg/mL (≈ 23.7 µM)	0.5 µg/mL (≈ 1.48 µM)	8 µg/mL (≈ 23.7 µM)	0.5 µg/mL (≈ 1.48 µM)		> 64 µg/mL	0.5 µg/mL (≈ 1.48 µM)	0.5 µg/mL (≈ 1.48 µM)	0.5 µg/mL (≈ 1.48 µM)			8 µg/mL (≈ 23.7 µM)	8 µg/mL (≈ 23.7 µM)	8 µg/mL (≈ 23.7 µM)	8 µg/mL (≈ 23.7 µM)	8 µg/mL (≈ 23.7 µM)	8 µg/mL (≈ 23.7 µM)	8 µg/mL (≈ 23.7 µM)	8 µg/mL (≈ 23.7 µM)

From ChEMBL document CHEMBL2412955, “Synthesis and antibacterial activities of N-substituted-glycinyl 1H-1,2,3-triazolyl oxazolidinones” (2013)
